In series [1] the target is T1, Growth hormone secretagogue receptor type 1 (Homo sapiens, UniProt Q92847). Put plainly: Antagonist activity at recombinant human GHSR1a expressed in HEK293 cells assessed as inhibition of ghrelin-induced intracellular calcium release incubated for 20 secs and measured after 2 mins by FLIPR assay. In kind it is functional, cell-based. The procedure, abridged: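 HEK293/GHSR1a cells were dye-loaded for 30-60 min. Compounds and 10 nM ghrelin were added at t = 20 s, with a 15 min compound preincubation described. Calcium response was read for 2 min. IC50 was taken from dose-response fits of the reduction in ghrelin response; mean of at least two independent runs done in triplicate.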
T1 sequence (Q92847 whole entry): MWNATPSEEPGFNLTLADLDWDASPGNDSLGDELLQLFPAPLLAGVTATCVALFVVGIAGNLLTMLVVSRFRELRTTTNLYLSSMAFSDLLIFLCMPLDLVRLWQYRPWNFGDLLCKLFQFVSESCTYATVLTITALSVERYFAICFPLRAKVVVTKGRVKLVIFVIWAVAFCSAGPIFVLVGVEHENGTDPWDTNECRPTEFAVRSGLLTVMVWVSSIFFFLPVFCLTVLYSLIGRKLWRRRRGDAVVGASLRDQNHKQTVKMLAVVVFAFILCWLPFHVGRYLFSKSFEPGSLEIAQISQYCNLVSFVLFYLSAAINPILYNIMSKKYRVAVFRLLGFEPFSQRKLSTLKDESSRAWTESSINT
On the technique in general: A change in cytosolic calcium serves as a functional read-out for many receptors and channels.

The target in series [2] is T1, Growth hormone secretagogue receptor type 1. Put plainly: Inverse agonist at recombinant human GHSR1a expressed in HEK293 cells assessed as decrease in IP1 accumulation after 1 hr by IP1-d2-based HTRF assay. In kind it is functional, cell-based. Conditions: read-out: EC50. The procedure, abridged:
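HEK293 cells stably expressing human GHSR1a were seeded on Matrigel in complete DMEM for 18–22 h at 37 °C, 5% CO2. Compound in stimulation buffer was applied for 1 h at 37 °C. IP1-d2 and Tb-cryptate were then added for 1 h at room temperature, with HTRF read at 620/665 nm. Mean of at least two independent runs in triplicate.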
Background: TR-FRET usually uses a lanthanide donor and a delayed reading to cut background.

Series [3] in a line: Clearance in rat liver microsomes at 0.625 uM preincubated for 5 mins followed by NADPH addition and measured after 60 mins by LC-MS/MS analysis. In kind it is ADME, microsome. Conditions: read-out: CLH. The procedure, abridged: (§1)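 Liver microsomes (0.625 mg/mL protein) in 50 mM potassium phosphate pH 7.4 with 0.625 µM test item, prewarmed 5 min at 37 °C. Reaction started with NADPH (5 mM solution). Samples taken at 0, 5, 15, 30 and 60 min into cold MeCN with internal standard, analysed by LC-MS/MS. Intrinsic clearance derived by the half-life approach.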
In general terms: Liver microsomes are a subcellular fraction often used to study metabolism.

Series [4] in a line: Clearance in dog liver microsomes at 0.625 uM preincubated for 5 mins followed by NADPH addition and measured after 60 mins by LC-MS/MS analysis. In kind it is ADME, Canis lupus familiaris, microsome. The settings on record: read-out: CLH. The method in brief:
as §1

A short description of series [5]: Clearance in human liver microsomes at 0.625 uM preincubated for 5 mins followed by NADPH addition and measured after 60 mins by LC-MS/MS analysis. The series is classed as ADME, microsome. Conditions: read-out: CLH. The procedure, abridged: as §1
Series [6] in a line: Plasma clearance in rat at 3 mg/kg, iv after 24 hrs by LC-MS/MS analysis. The series is classed as ADME, organism-based. The procedure, abridged: (§2)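 Rats given 3 mg/kg i.v. via tail vein, in 2% DMSO/50% of 40% HP-β-CD. EDTA plasma sampled at 0.08–24 h and analysed by LC-MS/MS, calibration range 5-5000 ng/mL.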
Series [7] is described as follows: Half life in rat at 3 mg/kg, iv after 24 hrs by LC-MS/MS analysis. Conditions: in vivo. In kind it is ADME, organism-based. The procedure, abridged: as §2
Series [8] in a line: Volume of distribution in rat at 3 mg/kg, iv after 24 hrs by LC-MS/MS analysis. In kind it is ADME, organism-based. The settings on record: in vivo. The method in brief:
as §2

Series [9] is described as follows: Ratio of drug level in brain to plasma of rat at 3 mg/kg, iv after 2 hrs by LC-MS/MS analysis. The settings on record: read-out: BPR. In kind it is ADME, organism-based. The procedure, abridged:
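Rats given 3 mg/kg i.v. Brain collected 2 h post-dose after CO2 euthanasia and homogenized in 5 volumes of PBS pH 7.4. Brain and plasma levels measured by LC-MS/MS; ratio taken from the 2 h concentrations.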

The nature of series [10]: Oral bioavailability in rat at 3 mg/kg via gavage by LC-MS/MS analysis. In kind it is ADME, organism-based. Conditions: in vivo. The method in brief:
(§3)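 Rats given 3 mg/kg by oral gavage as a suspension in 2% DMSO/98% of 0.5% CMC. EDTA plasma sampled at 0.25–24 h and analysed by LC-MS/MS. Bioavailability estimated against the 3 mg/kg i.v. arm.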

Series [11] in a line: Tmax in rat at 3 mg/kg, po via gavage by LC-MS/MS analysis. The series is classed as ADME, organism-based. The settings on record: in vivo. The method in brief:
as §3

The subject of another series is MDR1. Put plainly: Apparent permeability across apical to basolateral side in MDCK2 cells expressing human MDR1 at 1 uM after 90 mins in absence of MDR1 inhibitor cyclosporine A by LC-MS/MS analysis. In kind it is ADME, cell-based, Canis lupus familiaris, MDCK-II. Conditions: dog, MDCK-MDR1. The method in brief:
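MDR1-MDCKII monolayers grown 4 days on transwell inserts, with integrity checked by TEER. Test item at 1 µM in HBSS/10 mM HEPES/25 mM glucose pH 7.4, in duplicate, added to the apical side. Receiver sampled after 90 min at 37 °C and analysed by LC-MS/MS; Papp = (dMr/dt)/(A×C0).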

Series [12] is described as follows: Protein binding in human plasma at 1 uM after 6 hrs by equilibrium dialysis. The settings on record: read-out: PPB. In kind it is ADME, cell-free. The procedure, abridged: (§4)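 Compound spiked at 1.0 µM final (0.5% DMSO) into plasma. Equilibrium dialysis against DPBS pH 7.4 across a 12–14 kD membrane for 6 h at 37 °C, in triplicate. Buffer-only controls used for nonspecific binding. Unbound fraction = acceptor/donor concentration by LC-MS/MS; reported as % bound.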

Series [13] is described as follows: Protein binding in rat plasma at 1 uM after 6 hrs by equilibrium dialysis. The series is classed as ADME, cell-free. Conditions: read-out: PPB. The procedure, abridged: as §4
For series [14], the system named is Mus musculus. Put plainly: Anti-obesity activity in C57BL/6J mouse assessed as inhibition of anamorelin-induced increase in food intake by measuring cumulative food intake at 10 mg/kg, ip pretreated for 10 mins followed by anamorelin addition and measured after 1 hr post dose (reference value: 0.63 +/- 0.04 g). In kind it is functional. The method in brief:
(§5)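 Male C57BL/6J mice (18–22 g at arrival), fed ad libitum. Dosed 10 mg/kg i.p. at t = 0 in 10% DMAC/6% Solutol HS 15/84% PBS, then anamorelin 30 mg/kg p.o. (0.5% CMC) at 10 min. Cumulative food intake recorded at 1, 2, 4, 8 and 24 h; n=6 per group; mean ± SEM; ANOVA with Dunnett test versus vehicle+anamorelin.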

Series [15] has as its system Mus musculus. In words: Anti-obesity activity in C57BL/6J mouse assessed as inhibition of anamorelin-induced increase in food intake by measuring cumulative food intake at 10 mg/kg, ip pretreated for 10 mins followed by anamorelin addition and measured after 2 hrs post dose (reference value: 1.37 +/- 0.05 g). In kind it is functional. The method in brief: as §5
For series [16], the system named is Mus musculus. In words: Anti-obesity activity in C57BL/6J mouse assessed as inhibition of anamorelin-induced increase in food intake by measuring cumulative food intake at 10 mg/kg, ip pretreated for 10 mins followed by anamorelin addition and measured after 8 hrs post dose (reference value: 2.97 +/- 0.09 g). In kind it is functional. The procedure, abridged:
as §5

Series [17] relates to Mus musculus. In words: Anti-obesity activity in C57BL/6J mouse assessed as inhibition of anamorelin-induced increase in food intake by measuring cumulative food intake at 30 mg/kg, po pretreated for 10 mins followed by anamorelin addition and measured after 2 hrs post dose (reference value: 1.37 +/- 0.05 g).
Series [18] has as its system Mus musculus. Put plainly: Anti-obesity activity in C57BL/6J mouse assessed as inhibition of anamorelin-induced increase in food intake by measuring cumulative food intake at 30 mg/kg, po pretreated for 10 mins followed by anamorelin addition and measured after 8 hrs post dose (reference value: 2.97 +/- 0.09 g).
Series [19] relates to Mus musculus. In words: Anti-obesity activity in C57BL/6J mouse assessed as inhibition of anamorelin-induced increase in food intake by measuring cumulative food intake at 30 mg/kg, po pretreated for 10 mins followed by anamorelin addition and measured after 24 hrs post dose (reference value: 8.31 +/- 0.2 g).

Usually IC50 stands for the midpoint of a concentration-inhibition curve. The EC50 is the midpoint of the concentration-response curve. As a reminder, the clearance is a measure of how efficiently the substance is removed, as volume per time. A low value points to a low capacity for elimination. The term half-life denotes the time in which the quantity being followed falls by half. A higher half-life goes with slow loss. The term Vd denotes a proportionality between amount in the body and measured concentration, not a real space. High values mean wide distribution into tissue, low ones little distribution into tissue. Usually bioavailability stands for the share of a dose that reaches the circulation, judged against a reference dose that is usually intravenous. A higher bioavailability goes with good availability. By Tmax is commonly meant the time from dosing to the highest level. The Papp A→B is how fast a substance crosses the layer from the apical side. For the compound `Cc1cc(-c2ccc3c(c2)CC[C@H]3N2CCC(N(C)C(=O)N[C@@H](C)c3ccc(C#CC4CC4)c(Cl)c3Cl)CC2)ncn1`, the IC50 in series [1] is 68.2 nM. For the same compound, the EC50 in series [2] amounted to 29.4 nM. The microsomal CLint at 0.625 µM in series [3] stood at 57.8 µL/min/mg; in series [4], 52.2 µL/min/mg; in series [5], 74.7 µL/min/mg. For the same compound, the clearance in series [6] was 15.2 mL/min/kg. Besides, the half-life in series [7] was 6.49 h. This compound also came in with a distribution volume (Vd) in [8] of 8.48 L/kg. For the same compound, the Kp at 2 h in series [9] stood at 1.86. In [10], this compound displayed a bioavailability of 27%. In [11], the Tmax is 6.7 h. Besides, the Papp A→B at 1.5 h, 1 µM with MDR1 was 3.9 ×10⁻⁶ cm/s. Also, the fraction unbound at 6 h, 1 µM in [12] and in [13] was 0.0001 throughout. In addition, the Activity in the series with Mus musculus [14] is on record as 0.13 g; in the series with Mus musculus [15], 0.56 g; with Mus musculus [16], 2.78 g; in the series on Mus musculus [17], 0.86 g; in the series on Mus musculus [18] it was 1.8 g; with Mus musculus [19], 7.42 g.

The values above are taken from ChEMBL document CHEMBL4257564, “Rational Design, Synthesis, and Pharmacological Characterization of Novel Ghrelin Receptor Inverse Agonists as Potential Treatment against Obesity-Related Metabolic Diseases” (J Med Chem, 2018).
